# Assay results: ChEMBL document CHEMBL4831495, “Discovery of novel BCR-ABL PROTACs based on the cereblon E3 ligase design, synthesis, and biological evaluation” (Eur J Med Chem, 2021)
# Experiments:
# K562 = test: Antiproliferative activity against human K562 cells assessed as cell growth inhibition measured after 48 hrs by CCK8 assay; format: functional, cell-based; conditions: K562, 48 h
# Summary of the method: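 Cells were seeded at 3000-20,000 per well and given 3-fold serial dilutions of compound in medium. After 2 days at 37 °C in 5% CO2, CCK-8 reagent was added for 2-4 h and absorbance was read at 450 nm.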
# [1] = target: Protein cereblon/Tyrosine-protein kinase ABL1/Breakpoint cluster region protein (Homo sapiens, UniProt P00519+P11274+Q96SW2); test: PROTAC activity at CRBN/Bcr-Abl in human K562 cells assessed as degrading activity by Western blotting analysis; format: cell-based
# [2] = Tmax in Wistar rat at 2 mg/kg, iv by LC-MS/MS analysis; format: ADME, organism-based; conditions: in vivo
# Summary of the method: (§1)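 Single intravenous dose of 2 mg/kg into the femoral vein of female Wistar rats, given as a solution in NMP/PEG200 (1:9, v/v). Plasma was collected by sublingual vein bleeding at 0.083, 0.25, 0.5, 1, 2, 4, 6, 8, 12 and 24 h from one group of rats (n = 3). Samples were extracted and quantified by LC-MS/MS, LOQ 2.5 ng/mL.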
# [3] = AUC (0 to t) in Wistar rat at 2 mg/kg, iv by LC-MS/MS analysis; format: ADME, organism-based; set-up: dose 2 mg/kg; conditions: in vivo; summary of the method: as §1
# [4] = Apparent volume of distribution during steady state in Wistar rat at 2 mg/kg, iv by LC-MS/MS analysis; format: ADME, organism-based; conditions: in vivo, read-out: Vdss; summary of the method: as §1
# [5] = Clearance in Wistar rat at 2 mg/kg, iv by LC-MS/MS analysis; format: ADME, organism-based; conditions: in vivo; summary of the method: as §1
# [6] = Apparent volume of distribution during terminal state in Wistar rat at 2 mg/kg, iv by LC-MS/MS analysis; format: ADME, organism-based; conditions: in vivo, read-out: Vz; summary of the method: as §1
# [7] = MRT (0 to t) in Wistar rat at 2 mg/kg, iv by LC-MS/MS analysis; format: ADME, organism-based; conditions: in vivo; summary of the method: as §1
# [8] = Half life in Wistar rat at 2 mg/kg, iv by LC-MS/MS analysis; format: ADME, organism-based; conditions: in vivo; summary of the method: as §1
# [9] = Cmax in Wistar rat at 2 mg/kg, iv by LC-MS/MS analysis; format: ADME, organism-based; set-up: route intravenous, dose 2 mg/kg; conditions: in vivo; summary of the method: as §1
# Chain of Protein cereblon/Tyrosine-protein kinase ABL1/Breakpoint cluster region protein (P00519 whole entry): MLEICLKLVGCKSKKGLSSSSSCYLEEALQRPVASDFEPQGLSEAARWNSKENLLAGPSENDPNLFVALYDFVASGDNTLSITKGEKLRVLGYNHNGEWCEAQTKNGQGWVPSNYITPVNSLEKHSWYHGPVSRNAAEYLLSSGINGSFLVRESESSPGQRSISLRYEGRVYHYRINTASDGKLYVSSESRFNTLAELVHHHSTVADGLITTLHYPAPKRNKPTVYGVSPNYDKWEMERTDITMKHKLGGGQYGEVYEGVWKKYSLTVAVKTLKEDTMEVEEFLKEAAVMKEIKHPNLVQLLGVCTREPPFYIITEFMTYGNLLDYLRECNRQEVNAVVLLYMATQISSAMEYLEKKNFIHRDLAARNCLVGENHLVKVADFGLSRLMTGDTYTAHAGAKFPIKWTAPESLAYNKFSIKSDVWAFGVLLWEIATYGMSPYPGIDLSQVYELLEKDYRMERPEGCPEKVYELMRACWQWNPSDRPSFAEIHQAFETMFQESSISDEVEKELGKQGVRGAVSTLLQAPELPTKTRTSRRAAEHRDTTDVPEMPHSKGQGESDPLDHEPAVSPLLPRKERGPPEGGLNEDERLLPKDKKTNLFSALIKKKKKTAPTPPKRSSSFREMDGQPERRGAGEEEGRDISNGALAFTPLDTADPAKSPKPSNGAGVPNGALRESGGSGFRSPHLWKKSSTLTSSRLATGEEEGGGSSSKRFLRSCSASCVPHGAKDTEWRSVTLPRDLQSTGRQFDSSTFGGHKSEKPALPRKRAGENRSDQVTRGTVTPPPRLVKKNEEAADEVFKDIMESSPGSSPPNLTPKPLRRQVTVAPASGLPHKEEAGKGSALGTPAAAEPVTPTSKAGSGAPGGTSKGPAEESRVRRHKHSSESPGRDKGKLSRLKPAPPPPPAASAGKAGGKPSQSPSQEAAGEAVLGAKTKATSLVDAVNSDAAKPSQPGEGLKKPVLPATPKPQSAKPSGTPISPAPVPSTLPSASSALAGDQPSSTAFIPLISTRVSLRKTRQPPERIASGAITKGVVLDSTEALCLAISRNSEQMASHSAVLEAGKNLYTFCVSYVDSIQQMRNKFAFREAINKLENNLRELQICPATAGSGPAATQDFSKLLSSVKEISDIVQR
# Chain of Protein cereblon/Tyrosine-protein kinase ABL1/Breakpoint cluster region protein (P11274 whole entry): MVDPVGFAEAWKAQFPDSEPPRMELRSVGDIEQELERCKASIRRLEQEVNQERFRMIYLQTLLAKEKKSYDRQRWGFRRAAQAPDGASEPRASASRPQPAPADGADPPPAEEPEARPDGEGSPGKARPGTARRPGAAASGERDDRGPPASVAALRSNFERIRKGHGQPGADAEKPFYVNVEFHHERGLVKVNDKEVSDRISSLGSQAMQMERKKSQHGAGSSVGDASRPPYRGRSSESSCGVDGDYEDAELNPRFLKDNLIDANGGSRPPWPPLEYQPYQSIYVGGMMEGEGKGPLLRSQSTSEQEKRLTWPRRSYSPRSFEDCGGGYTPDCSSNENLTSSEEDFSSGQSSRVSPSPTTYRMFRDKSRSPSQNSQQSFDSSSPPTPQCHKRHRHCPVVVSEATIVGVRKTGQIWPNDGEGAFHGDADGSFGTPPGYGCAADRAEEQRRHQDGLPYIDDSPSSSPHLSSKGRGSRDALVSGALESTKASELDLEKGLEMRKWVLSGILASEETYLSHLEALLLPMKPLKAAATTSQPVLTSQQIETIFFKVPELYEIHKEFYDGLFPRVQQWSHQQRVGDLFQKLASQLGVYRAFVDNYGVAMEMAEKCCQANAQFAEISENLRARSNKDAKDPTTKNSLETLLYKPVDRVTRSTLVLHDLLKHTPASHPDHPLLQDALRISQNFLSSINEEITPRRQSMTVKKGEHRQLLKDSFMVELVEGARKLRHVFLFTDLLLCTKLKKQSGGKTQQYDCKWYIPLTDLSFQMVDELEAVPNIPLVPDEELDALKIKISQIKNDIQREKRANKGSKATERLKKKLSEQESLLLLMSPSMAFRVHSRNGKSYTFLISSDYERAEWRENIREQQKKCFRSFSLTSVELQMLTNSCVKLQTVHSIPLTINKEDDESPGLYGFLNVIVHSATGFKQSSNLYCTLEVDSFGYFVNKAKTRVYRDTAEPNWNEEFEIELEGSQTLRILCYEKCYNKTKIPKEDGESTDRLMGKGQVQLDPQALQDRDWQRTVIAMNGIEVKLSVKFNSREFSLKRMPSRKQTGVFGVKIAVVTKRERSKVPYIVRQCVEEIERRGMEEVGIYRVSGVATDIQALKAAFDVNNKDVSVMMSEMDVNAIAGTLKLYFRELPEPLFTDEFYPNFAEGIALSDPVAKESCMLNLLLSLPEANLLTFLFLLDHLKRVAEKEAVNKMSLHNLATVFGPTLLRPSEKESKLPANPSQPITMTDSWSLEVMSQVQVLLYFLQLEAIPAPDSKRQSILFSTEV
# Chain of Protein cereblon/Tyrosine-protein kinase ABL1/Breakpoint cluster region protein (Q96SW2 whole entry): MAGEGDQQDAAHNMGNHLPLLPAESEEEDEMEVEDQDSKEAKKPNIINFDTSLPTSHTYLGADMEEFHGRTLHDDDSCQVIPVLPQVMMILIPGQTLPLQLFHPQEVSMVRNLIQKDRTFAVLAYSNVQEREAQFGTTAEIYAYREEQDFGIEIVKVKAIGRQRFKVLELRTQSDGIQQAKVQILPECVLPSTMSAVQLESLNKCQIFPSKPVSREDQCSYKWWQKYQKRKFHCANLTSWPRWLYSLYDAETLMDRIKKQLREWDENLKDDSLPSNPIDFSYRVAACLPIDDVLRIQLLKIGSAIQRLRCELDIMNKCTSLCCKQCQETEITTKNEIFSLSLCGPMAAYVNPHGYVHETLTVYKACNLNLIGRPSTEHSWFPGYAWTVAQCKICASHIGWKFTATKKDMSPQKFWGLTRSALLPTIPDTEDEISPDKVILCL
SMILES,IC50 (K562) [nM],DC50 [1] [nM],also measured
Cc1nc(Nc2ncc(C(=O)Nc3c(C)cccc3Cl)s2)cc(N2CCN(C(=O)CCCNc3cccc4c3C(=O)N(C3CCC(=O)NC3=O)C4=O)CC2)n1 (configuration not stated),5.5,7.8,–
Cc1nc(Nc2ncc(C(=O)Nc3c(C)cccc3Cl)s2)cc(N2CCN(C(=O)CSc3cccc4c3C(=O)N(C3CCC(=O)NC3=O)C4=O)CC2)n1 (configuration not stated),3.2,5.6,–
Cc1nc(Nc2ncc(C(=O)Nc3c(C)cccc3Cl)s2)cc(N2CCN(C(=O)CCc3cccc4c3C(=O)N(C3CCC(=O)NC3=O)C4=O)CC2)n1 (configuration not stated),2.84,95.4,–
Cc1nc(Nc2ncc(C(=O)Nc3c(C)cccc3Cl)s2)cc(N2CCN(CCCCNc3cccc4c3C(=O)N(C3CCC(=O)NC3=O)C4=O)CC2)n1 (configuration not stated),0.28,2.7,Tmax [2]: 4.8 min; AUC(0-t) [3]: 1.33 µg·h/mL; Vd [4]: 2.78 L/kg; clearance [5]: 1.45 L/h/kg; Vd [6]: 4.02 L/kg; MRT last [7]: 1.55 h; half-life [8]: 1.93 h; Cmax [9]: 1.45 µg/mL
Cc1nc(Nc2ncc(C(=O)Nc3c(C)cccc3Cl)s2)cc(N2CCN(C(=O)CSc3cccc4c3CN(C3CCC(=O)NC3=O)C4=O)CC2)n1 (configuration not stated),5.7,8.9,–
Cc1nc(Nc2ncc(C(=O)Nc3c(C)cccc3Cl)s2)cc(N2CCN(C(=O)CNc3cccc4c3C(=O)N(C3CCC(=O)NC3=O)C4=O)CC2)n1 (configuration not stated),1.22,10,–
Cc1nc(Nc2ncc(C(=O)Nc3c(C)cccc3Cl)s2)cc(N2CCN(C(=O)CCCCCCNc3cccc4c3C(=O)N(C3CCC(=O)NC3=O)C4=O)CC2)n1 (configuration not stated),1.47,9,–
Cc1nc(Nc2ncc(C(=O)Nc3c(C)cccc3Cl)s2)cc(N2CCN(C(=O)CCCCNc3cccc4c3CN(C3CCC(=O)NC3=O)C4=O)CC2)n1 (configuration not stated),4.2,11.1,–
Cc1nc(Nc2ncc(C(=O)Nc3c(C)cccc3Cl)s2)cc(N2CCN(C(=O)CCOCCOCCOCCOCCNc3cccc4c3C(=O)N(C3CCC(=O)NC3=O)C4=O)CC2)n1 (configuration not stated),40.4,26.1,–
Cc1nc(Nc2ncc(C(=O)Nc3c(C)cccc3Cl)s2)cc(N2CCN(C(=O)COc3cccc4c3C(=O)N(C3CCC(=O)NC3=O)C4=O)CC2)n1 (configuration not stated),7,11.1,–
Cc1nc(Nc2ncc(C(=O)Nc3c(C)cccc3Cl)s2)cc(N2CCN(C(=O)CCOCCNc3cccc4c3C(=O)N(C3CCC(=O)NC3=O)C4=O)CC2)n1 (configuration not stated),18.4,8.7,–
Cc1nc(Nc2ncc(C(=O)Nc3c(C)cccc3Cl)s2)cc(N2CCN(C(=O)CS(=O)(=O)c3cccc4c3C(=O)N(C3CCC(=O)NC3=O)C4=O)CC2)n1 (configuration not stated),206,245,–
